Reference: ChEMBL document CHEMBL2384906, “Biological activity, design, synthesis and structure activity relationship of some novel derivatives of curcumin containing sulfonamides” (Eur J Med Chem, 2013)
Converted amounts (≈) assume the structure as drawn. The source made the active and inactive calls. No cut-off for these calls is given here.

Experiments:
Escherichia coli [1] = assay: Antimicrobial activity against Escherichia coli ATCC 35218 after 24 hrs by broth micro serial dilution method; type: functional; conditions: ATCC 35218, 24 h
Procedure, shortened: (§1)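 This was broth microdilution in autoclaved Mueller-Hinton broth. 150 µL of compound per well was serially diluted […], and 50 µL of test organism was added. Plates were incubated 24 h at 37 °C and optical density was read.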

Pseudomonas aeruginosa [2] = assay: Antimicrobial activity against Pseudomonas aeruginosa ATCC 15499 assessed as diameter of inhibition zone at 40 uM after 24 hrs by Kirby -Baur disc diffusion method; type: functional; conditions: ATCC 15499, 24 h, read-out: DIZ
Procedure, shortened: (§2)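 Kirby-Bauer disc diffusion was used. Acetone stocks (160 µM) were serially doubled down to 80, 40 and 20 µM. 4 µL of each went onto 5 mm sterile paper discs, which were dried 30 min at 50 °C. Inoculum was 1.5 × 10⁸ CFU/mL diluted to 3 × 10² CFU/mL, and 50 µL was spread on Mueller-Hinton agar. After 24 h at 37 °C the inhibition-zone diameter was measured. Ciprofloxacin served as positive control.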

Salmonella typhi [3] = assay: Antimicrobial activity against Salmonella typhi ATCC 23564 after 24 hrs by broth micro serial dilution method; type: functional, Salmonella enterica subsp. enterica serovar Typhi; conditions: Salmonella enterica, ATCC 23564, 24 h
HeLa = assay: Cytotoxicity against human HeLa cells after 24 hrs by MTT assay; type: functional, cell-based
Procedure, shortened: (§3)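 The MTT assay seeded 5 × 10⁴ cells per well and grew them 24 h in RPMI 1640 with compound at 2.5–200 µM. Medium without cells was the blank and adriamycin the positive control. MTT was added for 4 h at 37 °C, formazan was solubilised, and absorbance was read at 570 nm. IC50 is the concentration that cuts viability 50% against untreated cells.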

HepG2 = assay: Cytotoxicity against human HepG2 cells after 24 hrs by MTT assay; type: functional, cell-based; procedure, shortened: as §3
Escherichia coli [4] = assay: Antimicrobial activity against Escherichia coli ATCC 35218 assessed as diameter of inhibition zone at 80 uM after 24 hrs by Kirby -Baur disc diffusion method; type: functional; conditions: ATCC 35218, 24 h, read-out: DIZ; procedure, shortened: as §2
Pseudomonas aeruginosa [5] = assay: Antimicrobial activity against Pseudomonas aeruginosa ATCC 15499 assessed as diameter of inhibition zone at 80 uM after 24 hrs by Kirby -Baur disc diffusion method; type: functional; conditions: ATCC 15499, 24 h, read-out: DIZ; procedure, shortened: as §2
Aspergillus flavus [6] = assay: Antifungal activity against Aspergillus flavus MTCC 1021 assessed as zone of inhibition at 20 uM after 48 hrs by disc diffusion method; type: functional
Procedure, shortened: (§4)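 Spores from 4-day potato dextrose agar cultures, suspended in sterile water at 1.5 × 10⁵ CFU/mL. 0.2 mL was spread on potato dextrose agar. 5 mm filter-paper discs soaked with test compound were laid on the lawn. Incubation was 48 h at 28 °C, then the inhibition zone was measured in mm. Fluconazole was the positive control and acetone the negative control.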

Trichoderma viride [7] = assay: Antifungal activity against Trichoderma viride MTCC 1107 assessed as zone of inhibition at 80 uM after 48 hrs by disc diffusion method; type: functional; conditions: MTCC 1107, 48 h, read-out: IZ; procedure, shortened: as §4
Trichoderma viride [8] = assay: Antifungal activity against Trichoderma viride MTCC 1107 after 48 hrs; type: functional; conditions: MTCC 1107, 48 h
Curvularia lunata [9] = assay: Antifungal activity against Curvularia lunata MTCC 581 after 48 hrs; type: functional; conditions: MTCC 581, 48 h
Escherichia coli [10] = assay: Antimicrobial activity against Escherichia coli ATCC 35218 assessed as diameter of inhibition zone at 20 uM after 24 hrs by Kirby -Baur disc diffusion method; type: functional; conditions: ATCC 35218, 24 h, read-out: DIZ; procedure, shortened: as §2
Bacillus cereus [11] = assay: Antimicrobial activity against Bacillus cereus MTCC 7350 assessed as diameter of inhibition zone at 40 uM after 24 hrs by Kirby -Baur disc diffusion method; type: functional; conditions: MTCC 7350, 24 h, read-out: DIZ; procedure, shortened: as §2
HCT-116 = assay: Cytotoxicity against human HCT116 cells after 24 hrs by MTT assay; type: functional, cell-based; procedure, shortened: as §3
Pseudomonas aeruginosa [12] = assay: Antimicrobial activity against Pseudomonas aeruginosa ATCC 15499 assessed as diameter of inhibition zone at 20 uM after 24 hrs by Kirby -Baur disc diffusion method; type: functional; conditions: ATCC 15499, 24 h, read-out: DIZ; procedure, shortened: as §2
Salmonella typhi [13] = assay: Antimicrobial activity against Salmonella typhi ATCC 23564 assessed as diameter of inhibition zone at 80 uM after 24 hrs by Kirby -Baur disc diffusion method; type: functional, Salmonella enterica subsp. enterica serovar Typhi; conditions: Salmonella enterica, ATCC 23564, 24 h; read-out: DIZ
Mus musculus = assay: Antiinflammatory activity in mouse assessed as inhibition of carrageenan-induced increase in paw volume at 200 mg/kg administered 1 hr prior to carrageenan challenge measured after 3 hrs relative to control; type: functional
Procedure, shortened: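 Mice were fasted 2 h and placed in groups of five. Controls received saline i.p. Phenylbutazone was given at 100 mg/kg i.p., curcumin at 200 mg/kg i.p., and derivatives at 200 mg/kg. After 1 h, 0.1 mL of 1% carrageenan in saline was injected subplantar into the right hind paw. Paw volume was followed by plethysmometer for 3 h, and % inhibition was calculated as (Vc − Vt)/Vc × 100.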

Curvularia lunata [14] = assay: Antifungal activity against Curvularia lunata MTCC 581 assessed as zone of inhibition at 80 uM after 48 hrs by disc diffusion method; type: functional; conditions: MTCC 581, 48 h, read-out: IZ; procedure, shortened: as §4
Trichoderma viride [15] = assay: Antifungal activity against Trichoderma viride MTCC 1107 assessed as zone of inhibition at 20 uM after 48 hrs by disc diffusion method; type: functional; conditions: MTCC 1107, 48 h, read-out: IZ; procedure, shortened: as §4
Aspergillus niger [16] = assay: Antifungal activity against Aspergillus niger MTCC 1108 assessed as zone of inhibition at 80 uM after 48 hrs by disc diffusion method; type: functional; conditions: MTCC 1108, 48 h, read-out: IZ; procedure, shortened: as §4
Aspergillus niger [17] = assay: Antifungal activity against Aspergillus niger MTCC 1108 after 48 hrs; type: functional; conditions: MTCC 1108, 48 h
Aspergillus flavus [18] = assay: Antifungal activity against Aspergillus flavus MTCC 1021 assessed as zone of inhibition at 80 uM after 48 hrs by disc diffusion method; type: functional; conditions: MTCC 1021, 48 h, read-out: IZ; procedure, shortened: as §4
Staphylococcus aureus [19] = assay: Antimicrobial activity against Staphylococcus aureus ATCC 11632 assessed as diameter of inhibition zone at 20 uM after 24 hrs by Kirby -Baur disc diffusion method; type: functional; conditions: ATCC 11632, 24 h, read-out: DIZ; procedure, shortened: as §2
Bacillus cereus [20] = assay: Antimicrobial activity against Bacillus cereus MTCC 7350 after 24 hrs by broth micro serial dilution method; type: functional; conditions: MTCC 7350, 24 h; procedure, shortened: as §1
Trichoderma viride [21] = assay: Antifungal activity against Trichoderma viride MTCC 1107 assessed as zone of inhibition at 40 uM after 48 hrs by disc diffusion method; type: functional; conditions: MTCC 1107, 48 h, read-out: IZ; procedure, shortened: as §4
Salmonella typhi [22] = assay: Antimicrobial activity against Salmonella typhi ATCC 23564 assessed as diameter of inhibition zone at 20 uM after 24 hrs by Kirby -Baur disc diffusion method; type: functional, Salmonella enterica subsp. enterica serovar Typhi; conditions: Salmonella enterica, ATCC 23564, 24 h; read-out: DIZ
Bacillus cereus [23] = assay: Antimicrobial activity against Bacillus cereus MTCC 7350 assessed as diameter of inhibition zone at 20 uM after 24 hrs by Kirby -Baur disc diffusion method; type: functional; conditions: MTCC 7350, 24 h, read-out: DIZ; procedure, shortened: as §2
Curvularia lunata [24] = assay: Antifungal activity against Curvularia lunata MTCC 581 assessed as zone of inhibition at 20 uM after 48 hrs by disc diffusion method; type: functional; conditions: MTCC 581, 48 h, read-out: IZ; procedure, shortened: as §4
Curvularia lunata [25] = assay: Antifungal activity against Curvularia lunata MTCC 581 assessed as zone of inhibition at 40 uM after 48 hrs by disc diffusion method; type: functional; conditions: MTCC 581, 48 h, read-out: IZ; procedure, shortened: as §4
Pseudomonas aeruginosa [26] = assay: Antimicrobial activity against Pseudomonas aeruginosa ATCC 15499 after 24 hrs by broth micro serial dilution method; type: functional; conditions: ATCC 15499, 24 h; procedure, shortened: as §1
Salmonella typhi [27] = assay: Antimicrobial activity against Salmonella typhi ATCC 23564 assessed as diameter of inhibition zone at 40 uM after 24 hrs by Kirby -Baur disc diffusion method; type: functional, Salmonella enterica subsp. enterica serovar Typhi; conditions: Salmonella enterica, ATCC 23564, 24 h; read-out: DIZ
Aspergillus flavus [28] = assay: Antifungal activity against Aspergillus flavus MTCC 1021 after 48 hrs; type: functional; conditions: MTCC 1021, 48 h
Aspergillus niger [29] = assay: Antifungal activity against Aspergillus niger MTCC 1108 assessed as zone of inhibition at 20 uM after 48 hrs by disc diffusion method; type: functional; procedure, shortened: as §4
Aspergillus flavus [30] = assay: Antifungal activity against Aspergillus flavus MTCC 1021 assessed as zone of inhibition at 40 uM after 48 hrs by disc diffusion method; type: functional; conditions: MTCC 1021, 48 h, read-out: IZ; procedure, shortened: as §4
Staphylococcus aureus [31] = assay: Antimicrobial activity against Staphylococcus aureus ATCC 11632 assessed as diameter of inhibition zone at 40 uM after 24 hrs by Kirby -Baur disc diffusion method; type: functional; conditions: ATCC 11632, 24 h, read-out: DIZ; procedure, shortened: as §2
Staphylococcus aureus [32] = assay: Antimicrobial activity against Staphylococcus aureus ATCC 11632 assessed as diameter of inhibition zone at 80 uM after 24 hrs by Kirby -Baur disc diffusion method; type: functional; conditions: ATCC 11632, 24 h, read-out: DIZ; procedure, shortened: as §2
Bacillus cereus [33] = assay: Antimicrobial activity against Bacillus cereus MTCC 7350 assessed as diameter of inhibition zone at 80 uM after 24 hrs by Kirby -Baur disc diffusion method; type: functional; conditions: MTCC 7350, 24 h, read-out: DIZ; procedure, shortened: as §2
Staphylococcus aureus [34] = assay: Antimicrobial activity against Staphylococcus aureus ATCC 11632 after 24 hrs by broth micro serial dilution method; type: functional; conditions: ATCC 11632, 24 h; procedure, shortened: as §1
Aspergillus niger [35] = assay: Antifungal activity against Aspergillus niger MTCC 1108 assessed as zone of inhibition at 40 uM after 48 hrs by disc diffusion method; type: functional; conditions: MTCC 1108, 48 h, read-out: IZ; procedure, shortened: as §4
QG-56 = assay: Cytotoxicity against human QG56 cells after 24 hrs by MTT assay; type: functional, cell-based; procedure, shortened: as §3
Escherichia coli [36] = assay: Antimicrobial activity against Escherichia coli ATCC 35218 assessed as diameter of inhibition zone at 40 uM after 24 hrs by Kirby -Baur disc diffusion method; type: functional; conditions: ATCC 35218, 24 h, read-out: DIZ; procedure, shortened: as §2

COc1cc(/C=C/C(O)=C/C(/C=C/c2ccc(O)c(OC)c2)=N/c2ccc(S(=O)(=O)Nc3cc(C)on3)cc2)ccc1O
MIC (Escherichia coli [1]): 20 µM (≈ 12.1 µg/mL)
zone of inhibition at 40 µM (Pseudomonas aeruginosa [2]): 23 mm
MIC (Salmonella typhi [3]): 20 µM (≈ 12.1 µg/mL)
IC50 (HeLa): 50 µM
IC50 (HepG2): 25 µM
zone of inhibition at 80 µM (Escherichia coli [4]): 27 mm
zone of inhibition at 80 µM (Pseudomonas aeruginosa [5]): 25 mm
inhibition zone (IZ) (Aspergillus flavus [6]): inactive
zone of inhibition at 80 µM (Trichoderma viride [7]): 13 mm
MIC (Trichoderma viride [8]): 80 µM (≈ 48.3 µg/mL)
MIC (Curvularia lunata [9]): 80 µM (≈ 48.3 µg/mL)
zone of inhibition at 20 µM (Escherichia coli [10]): 19 mm
zone of inhibition at 40 µM (Bacillus cereus [11]): 18 mm
IC50 (HCT-116): 25 µM
zone of inhibition at 20 µM (Pseudomonas aeruginosa [12]): 17 mm
zone of inhibition at 80 µM (Salmonella typhi [13]): 20 mm
inhibition in vivo at 200 mg/kg (Mus musculus): 33.8%
zone of inhibition at 80 µM (Curvularia lunata [14]): 11 mm
zone of inhibition at 20 µM (Trichoderma viride [15]): 9 mm
zone of inhibition at 80 µM (Aspergillus niger [16]): 12 mm
MIC (Aspergillus niger [17]): 40 µM (≈ 24.1 µg/mL)
zone of inhibition at 80 µM (Aspergillus flavus [18]): 11 mm
zone of inhibition at 20 µM (Staphylococcus aureus [19]): 17 mm
MIC (Bacillus cereus [20]): 20 µM (≈ 12.1 µg/mL)
zone of inhibition at 40 µM (Trichoderma viride [21]): 11 mm
zone of inhibition at 20 µM (Salmonella typhi [22]): 12 mm
zone of inhibition at 20 µM (Bacillus cereus [23]): 13 mm
zone of inhibition at 20 µM (Curvularia lunata [24]): 9 mm
zone of inhibition at 40 µM (Curvularia lunata [25]): 10 mm
MIC (Pseudomonas aeruginosa [26]): 20 µM (≈ 12.1 µg/mL)
zone of inhibition at 40 µM (Salmonella typhi [27]): 17 mm
MIC (Aspergillus flavus [28]): > 80 µM
inhibition zone (IZ) (Aspergillus niger [29]): inactive
zone of inhibition at 40 µM (Aspergillus flavus [30]): 9 mm
zone of inhibition at 40 µM (Staphylococcus aureus [31]): 21 mm
zone of inhibition at 80 µM (Staphylococcus aureus [32]): 24 mm
zone of inhibition at 80 µM (Bacillus cereus [33]): 21 mm
MIC (Staphylococcus aureus [34]): 20 µM (≈ 12.1 µg/mL)
zone of inhibition at 40 µM (Aspergillus niger [35]): 9 mm
IC50 (QG-56): 50 µM
zone of inhibition at 40 µM (Escherichia coli [36]): 21 mm
